Series [1] can be described thus: Chemical stability assessed as enzymatic hydrolysis half life in RPMI-1640 culture medium containing heat non-inactivated fetal bovine serum by HPLC analysis. Format: physicochemical. Conditions: cattle. In a few lines:
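Enzymatic hydrolysis by phosphoesterases was followed in RPMI-1640 containing heat non-inactivated FBS (RPMI/FBS 9:1, v/v).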

Series [2] in a line: Chemical stability in RPMI-1640 culture medium at 2 uM up to 6 days by HPLC analysis. Format: physicochemical. Conditions: 144 h.
Series [3] in a line: Chemical stability assessed as chemical hydrolysis half life in RPMI-1640 culture medium by HPLC analysis. It is filed as physicochemical. The essentials:
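Chemical hydrolysis of the compounds was followed in RPMI-1640 medium alone.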

Series [4] can be described thus: Cytotoxicity against human MT4 cells after 96 hrs by MTT assay. It is filed as cell-based. The essentials:
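Exponentially growing mock-infected MT-4 cells were seeded at 1 × 10⁵ cells/ml in RPMI-1640 with 10% FCS, penicillin G and streptomycin. They were incubated with serial compound dilutions at 37 °C in humidified 5% CO₂, and viability was read by MTT after 96 h. CC50 is the concentration reducing viability by 50%, as the mean of three independent determinations.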

In series [5] the test system is Human immunodeficiency virus 1. The series is described as follows: Antiviral activity against HIV1 3B infected in human MT4 cells assessed as protection from virus-induced cytopathogenicity after 4 days by MTT assay. The settings on record: Human immunodeficiency virus 1, 3B, MT4, 96 h. Format: functional, organism-based. In a few lines: (§1)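 MT-4 cells, acutely infected at m.o.i. 0.01, were used to read inhibition of HIV-1-induced cytopathogenicity. Compounds were made as 100 mM DMSO stocks and diluted in culture medium. Viability was read by MTT. EC50 is the concentration giving 50% protection, as the mean (+SD) of three independent determinations.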
Background: Damage to the host cells serves as the signal in cytopathic effect assays.

Series [6] can be described thus: Selectivity index, ratio of CC50 for human MT4 cells to EC50 for HIV1 3B. The settings on record: read-out: Ratio CC50/EC50. Format: toxicity, cell-based.
Series [7] has as its system Human immunodeficiency virus 1. Description: Antiviral activity against non-nucleoside reverse transcriptase inhibitor-resistant HIV1 bearing reverse transcriptase N119 (Y181C) mutation infected in human MT4 cells assessed as protection from virus-induced cytopathogenicity after 4 days by MTT assay. Conditions: Human immunodeficiency virus 1, MT4, 96 h. Format: functional, organism-based. In a few lines:
as §1

For series [8], the system named is Human immunodeficiency virus 1. Description: Antiviral activity against non-nucleoside reverse transcriptase inhibitor-resistant HIV1 bearing reverse transcriptase A17 (K103N, Y181C) mutation infected in human MT4 cells assessed as protection from virus-induced cytopathogenicity after 4 days by MTT assay. Format: functional, organism-based. Conditions: Human immunodeficiency virus 1, MT4, 96 h. In a few lines:
as §1

Series [9] concerns Human immunodeficiency virus 1. The series is described as follows: Antiviral activity against efavirenz-resistant HIV1 infected in human MT4 cells assessed as protection from virus-induced cytopathogenicity after 4 days by MTT assay. It is filed as functional, organism-based. The settings on record: Human immunodeficiency virus 1, MT4, 96 h. In a few lines: as §1
Series [10] deals with Human immunodeficiency virus 1. Description: Antiviral activity against azidothymidine-resistant HIV1 infected in human MT4 cells assessed as protection from virus-induced cytopathogenicity after 4 days by MTT assay. Conditions: Human immunodeficiency virus 1, MT4, 96 h. It is filed as functional, organism-based. The essentials: as §1
Series [11] concerns Human immunodeficiency virus 1. The series is described as follows: Antiviral activity against MDR1-resistant HIV1 infected in human MT4 cells assessed as protection from virus-induced cytopathogenicity after 4 days by MTT assay. The settings on record: Human immunodeficiency virus 1, MT4, 96 h. Format: functional, organism-based. In a few lines:
as §1

A value given as a limit tells only on which side of the number the result lay.

In general, half-life refers to the time in which the quantity being followed falls by half. Turning to `Cc1ccc(OP(=O)(O)OC[C@H]2O[C@@H](n3cc(C)c(=O)[nH]c3=O)C[C@@H]2N=[N+]=[N-])cn1`, the half-life in series [1] was 28.9 h. For the same compound, the Stability result in series [2] is “Stable”.

As to `O=c1ccn([C@H]2CC[C@@H](COP(=O)(O)Oc3ccccc3)O2)c(=O)[nH]1`, the half-life in series [1] was found to be 25.1 h. Besides, in series [2], the Stability entry was “Stable”.

Turning to `Cc1cn([C@H]2C[C@H](N=[N+]=[N-])[C@@H](COP(=O)(O)Oc3cncc(Cl)c3)O2)c(=O)[nH]c1=O`, in [1], the half-life is 7.27 h. For the same compound, the Stability entry in [2] is reported as “Stable”.

For orientation: CC50 means the concentration that lowers cell viability or growth by half. A high value points to better tolerance by the cells. Usually EC50 stands for the concentration needed to bring the measured effect to its halfway point. Take `Cc1cn([C@H]2C[C@H](N=[N+]=[N-])[C@@H](COP(=O)(Oc3ccccc3)Oc3ccncc3)O2)c(=O)[nH]c1=O` (stereo partly specified): the half-life in series [3] is 12.8 h. Moreover, the CC50 at 96 h in [4] was over 100 µM. Besides, the EC50 in series [5] was found to be 0.01 µM; in series [7], 0.01 µM; in [8], 0.008 µM; in series [9], 0.01 µM; in series [10] it was 0.4 µM; in series [11], 0.1 µM. In addition, in series [6], the selectivity ratio was over 10000.

For the compound `Cc1cn([C@H]2C[C@H](N=[N+]=[N-])[C@@H](COP(=O)(O)Oc3ccncc3)O2)c(=O)[nH]c1=O`, the half-life in series [1] came to 8.07 h. For the same compound, the Stability result in series [2] was “Stable”.

With `Cc1cn([C@H]2C[C@H](N=[N+]=[N-])[C@@H](COP(=O)(O)Oc3ccc(C#N)cc3)O2)c(=O)[nH]c1=O`, the half-life in series [1] stood at 7.08 h. The Stability result in series [2] is listed as “Stable”.

As to `Cc1cn([C@H]2C[C@H](N=[N+]=[N-])[C@@H](COP(=O)(O)Oc3cccnc3)O2)c(=O)[nH]c1=O`, the half-life in series [1] was 3.88 h. Moreover, the Stability result in series [2] was “Stable”.

Turning to `Cc1cn([C@H]2C[C@H](N=[N+]=[N-])[C@@H](COP(=O)(O)Oc3ccc(Br)cc3)O2)c(=O)[nH]c1=O`, the half-life in [1] was found to be 7.97 h. In addition, the Stability result in series [2] was “Stable”.

For `Cc1cn([C@H]2C[C@H](N=[N+]=[N-])[C@@H](COP(=O)(O)Oc3ccc(Cl)cc3Cl)O2)c(=O)[nH]c1=O`, the half-life in [1] amounted to 3.03 h. In addition, the Stability entry in [2] is “Stable”.

On to `Cc1cn([C@H]2C[C@H](N=[N+]=[N-])[C@@H](COP(=O)(O)Oc3ccccc3)O2)c(=O)[nH]c1=O`, for which, in series [1], the half-life was 9.47 h. Moreover, the Stability entry in [2] was “Stable”.

With `O=c1ccn([C@H]2CC[C@@H](COP(=O)(O)Oc3cccnc3)O2)c(=O)[nH]1`, in [1], the half-life stood at 50.2 h. The Stability result in series [2] is given as “Stable”.

For the compound `O=c1ccn([C@H]2CC[C@@H](COP(=O)(O)Oc3ccncc3)O2)c(=O)[nH]1`, the half-life in series [1] was determined as 23.6 h. Further, the Stability entry in series [2] is “Stable”.

For the compound `Nc1ncnc2c1ncn2[C@H]1CC[C@@H](COP(=O)(O)Oc2cccnc2)O1`, in series [1], the half-life worked out at 64.2 h. The Stability result in [2] is “Stable”.

On to `Cc1cn([C@H]2C[C@H](N=[N+]=[N-])[C@@H](COP(=O)(O)Oc3cccnc3Cl)O2)c(=O)[nH]c1=O`, for which the half-life in [1] is 16.3 h. The Stability entry in [2] was “Stable”.

With `Nc1ncnc2c1ncn2[C@H]1CC[C@@H](COP(=O)(O)Oc2ccccc2)O1`, the half-life in [1] was 36.1 h. In addition, the Stability entry in series [2] was “Stable”.

With `Cc1ncccc1OP(=O)(O)OC[C@H]1O[C@@H](n2cc(C)c(=O)[nH]c2=O)C[C@@H]1N=[N+]=[N-]`, in series [1], the half-life turned out to be 15.8 h. Besides, the Stability entry in series [2] is on record as “Stable”.

On to `Cc1cn([C@H]2C[C@H](N=[N+]=[N-])[C@@H](COP(=O)(O)Oc3ccc(Cl)cc3)O2)c(=O)[nH]c1=O`, for which, in [1], the half-life came out at 5.5 h. Also, in [2], the Stability entry is “Stable”.

These data come from ChEMBL document CHEMBL1151848, “Aryl nucleoside H-phosphonates. Part 16: synthesis and anti-HIV-1 activity of di-aryl nucleoside phosphotriesters” (Bioorg Med Chem, 2009).
